Screening results deposited in PubChem BioAssay by Johns Hopkins Ion Channel Center.
In the library only some 3.5% were active in any assay of this set; here they are far more common.
MrgX1 agonist: agonists of human MrgX1 receptor; B-score at 10 µM; 0.44% of 310,000 active; MrgX1-HEK293 cells, Fluo-4 calcium fluorescence, agonist mode; hits give high values; AID 588627; Q96LB2;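 active means calcium response B-score plate-corrected fluorescence ratio at least 3 library SD, with starting fluorescence B-score inside 5 SD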
Target sequence (Q96LB2 whole entry, looked up): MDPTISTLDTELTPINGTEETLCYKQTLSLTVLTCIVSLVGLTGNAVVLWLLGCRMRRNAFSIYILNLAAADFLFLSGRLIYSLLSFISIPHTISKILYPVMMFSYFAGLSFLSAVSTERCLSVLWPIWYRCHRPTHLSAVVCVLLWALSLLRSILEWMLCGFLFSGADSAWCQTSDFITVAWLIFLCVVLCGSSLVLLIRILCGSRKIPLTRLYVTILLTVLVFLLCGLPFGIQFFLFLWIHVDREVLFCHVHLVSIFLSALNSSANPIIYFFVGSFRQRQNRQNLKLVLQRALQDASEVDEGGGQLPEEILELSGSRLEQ
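Test system: Stable human MrgX1 HEK293 cell line | Schedule: Overnight plating before 1 h dye loading | Read-out basis: Baseline-normalised fluorescence change ratio, B-scored | Detection: Kinetic calcium dye fluorescence, Fluo-4 NW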
MrgX1 PAM: allosterically activates human MrgX1 receptor signaling; Q96LB2; MrgX1-HEK293, Fluo-4 calcium flux, FDSS; hits give high values; B-score at 10 µM; 0.63% of 310,000 active; AID 588675;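 active means plate-corrected calcium response at least 3 library SD above typical, normal starting fluorescence, not activating the receptor alone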;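 further: compound read alongside a low EC10 to EC30 dose of BAM8-22 agonist; peak minus trough fluorescence over baseline measured at the second addition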
MrgX1 antagonist: antagonists of human MrgX1 receptor; AID 588676; B-score at 10 µM; Q96LB2; 1.3% of 310,000 active; MRGX1-HEK293 calcium flux, Fluo-4, BAM8-22 antagonism; hits give low values;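 active means calcium-response B-score plate-corrected more than 3 library SD below zero, starting fluorescence within 5 deviations, no agonist response on first addition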;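 further: peak minus trough fluorescence over baseline after final BAM8-22 challenge near maximal dose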
RGS4 act: RGS4 potentiation or activation; AID 463111; HEK293 M3R/inducible RGS4, carbachol calcium flux Fluo4; hits give low values; B-score at 10 µM; 0.92% of 310,000 active;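 active means B-score of the integrated calcium signal more than 4 SD below the library mean, with starting fluorescence not abnormally high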;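 further: negative B-score means reduced calcium response which marks RGS4 activation or potentiation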
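Detection: kinetic calcium fluorescence imaging with Fluo4-AM dye, 2 µM / Material: HEK293 cells with stable M3R and inducible RGS4 / Schedule: recording 10 s baseline at 1 Hz, 100 s post-agonist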
RGS4 block: human RGS4 inhibition | AID 463165 | B-score at 10 µM | 0.45% of 310,000 active | HEK293 M3R/RGS4 inducible, Fluo-4 calcium flux; hits give high values; triggered by carbachol at its EC20 | P49798;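 active means B-score, a plate-corrected calcium signal, over three deviations above library mean, with baseline fluorescence within five deviations of library mean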;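 further: RGS4 expression induced by doxycycline in cells with stable M3 receptor; B-score is computed from the integrated fluorescence ratio over baseline after carbachol; higher B-score means a larger calcium signal and so more RGS4 inhibition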
Target sequence (P49798 whole entry, looked up): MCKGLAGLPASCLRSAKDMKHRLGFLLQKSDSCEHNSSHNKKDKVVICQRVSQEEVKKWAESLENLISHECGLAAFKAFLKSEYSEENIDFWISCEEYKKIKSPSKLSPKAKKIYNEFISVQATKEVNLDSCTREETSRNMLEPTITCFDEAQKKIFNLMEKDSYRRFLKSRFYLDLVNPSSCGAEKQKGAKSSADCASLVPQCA
* = called active by the depositor.

For OCC(O)CSc1nc(-c2ccccc2)nc2c1CCC2 (centres undefined) the results were MrgX1 agonist inactive, MrgX1 PAM inactive, MrgX1 antagonist inactive, RGS4 act inactive and RGS4 block inactive.
Screening CCOC(=O)c1ccc(NC(=O)c2nc[nH]c2C(=O)N2CCC(C)CC2)cc1 returned MrgX1 agonist inactive, MrgX1 PAM inactive, MrgX1 antagonist inactive, RGS4 act inactive and RGS4 block inactive.
Screening COc1ccc(CNC(=O)c2cccc3c2C(=O)N(CC2CCCO2)C3)cc1 (centres undefined) returned MrgX1 agonist inactive, MrgX1 PAM inactive, MrgX1 antagonist inactive, RGS4 act inactive and RGS4 block inactive.
`COc1ccc(CNC[C@@H](CCCCN(C)Cc2ccc(OC)cc2)N2C[C@H](c3ccccc3)N(CCc3ccc(Cl)c(Cl)c3)C(=O)C2=O)cc1` gave MrgX1 agonist inactive, MrgX1 PAM inactive, MrgX1 antagonist inactive, RGS4 act -8.2* and RGS4 block inactive.
For Cn1cccc1/C=N/n1c(-c2ccc(Cl)cc2Cl)n[nH]c1=S the results were MrgX1 agonist 27*, MrgX1 PAM inactive, MrgX1 antagonist inactive, RGS4 act inactive and RGS4 block inactive.
Screening CCc1nc(Nc2ccc3c(c2)OCCO3)c2oc3ccccc3c2n1 returned MrgX1 agonist inactive, MrgX1 PAM inactive, MrgX1 antagonist inactive, RGS4 act -7.3* and RGS4 block inactive.
COc1ccc(/C=C2\C(=N)N3N=C(CC(=O)N4CCCCC4)SC3=NC2=O)cc1 was read as MrgX1 agonist 38*, MrgX1 PAM inactive, MrgX1 antagonist inactive, RGS4 act inactive and RGS4 block inactive.
COc1nnc(-c2ccc(N3CCOCC3)c(NC(=O)c3ccco3)c2)c2ccccc12 was read as MrgX1 agonist inactive, MrgX1 PAM inactive, MrgX1 antagonist inactive, RGS4 act inactive and RGS4 block inactive.
For CCCCCC(O)(CCN1CCCCC1)c1ccc(OCC)cc1 (centres undefined) the results were MrgX1 agonist inactive, MrgX1 PAM inactive, MrgX1 antagonist inactive, RGS4 act -8.8* and RGS4 block inactive.
Screening COc1ccc(C(=O)NNC(=O)CSc2nc3c([nH]2)c(=O)n(C)c(=O)n3C)cc1 returned MrgX1 agonist inactive, MrgX1 PAM inactive, MrgX1 antagonist -4.6*, RGS4 act inactive and RGS4 block inactive.
For CCNc1nc(NCC)n2c(SCC(=O)Nc3cccc(Cl)c3)nnc2n1 the results were MrgX1 agonist inactive, MrgX1 PAM inactive, MrgX1 antagonist inactive, RGS4 act inactive and RGS4 block inactive.
Screening COc1ccc(N2CCN(C(=O)c3ccc4c(c3)NC(=O)C(CSCc3cccc(F)c3)N4)CC2)cc1 (centres undefined) returned MrgX1 agonist 36*, MrgX1 PAM inactive, MrgX1 antagonist inactive, RGS4 act inactive and RGS4 block inactive.
`COc1ccccc1-n1c2c(cc(C(=O)N3CCC(C)CC3)c1=O)C(=O)CC(C)(C)C2` gave MrgX1 agonist inactive, MrgX1 PAM 8.6*, MrgX1 antagonist inactive, RGS4 act inactive and RGS4 block inactive.
CCCCCCCCC[n+]1cccc2c3ccccc3ccc21 was read as MrgX1 agonist inactive, MrgX1 PAM inactive, MrgX1 antagonist inactive, RGS4 act -8.6* and RGS4 block inactive.
For S=C(Nc1ccc(N2CCOCC2)cc1)Nc1ccc2nc(-c3ccco3)c(-c3ccco3)nc2c1 the results were MrgX1 agonist inactive, MrgX1 PAM inactive, MrgX1 antagonist inactive, RGS4 act -7* and RGS4 block inactive.
`CC(=O)O[C@@H]1C[C@H]2C(C)(C)C(=O)C=C[C@]2(C)[C@H]2CC[C@@]3(C)[C@H](c4ccoc4)OC(=O)[C@H]4O[C@]43[C@@]21C` gave MrgX1 agonist inactive, MrgX1 PAM 9.8*, MrgX1 antagonist inactive, RGS4 act inactive and RGS4 block inactive.
`COc1cc(/C=C2\SC(=S)N(CCC(=O)Nc3cccc(O)c3)C2=O)cc(OC)c1OC` gave MrgX1 agonist inactive, MrgX1 PAM inactive, MrgX1 antagonist -4.6*, RGS4 act -8.1* and RGS4 block inactive.
`C#CCOCCOCCOCCNc1nc(N2CCN(C(=O)CCCCCCCCCCNC(=O)[C@H](CCCCN)n3cc(C[C@@H](C)CC)nn3)CC2)nc(N2CCN(C(=O)CCCCCCCCCCNC(=O)[C@H](CCCN=C(N)N)n3cc(C[C@@H](C)CC)nn3)CC2)n1` gave MrgX1 agonist 35*, MrgX1 PAM inactive and MrgX1 antagonist inactive.
`Cc1cccc(N2C(=O)c3cccc(Oc4ccc(Cl)cc4)c3C2=O)c1` gave MrgX1 agonist inactive, MrgX1 PAM inactive, MrgX1 antagonist inactive, RGS4 act inactive and RGS4 block inactive.
`O=C(O)COc1ccc(/C=C/c2nc(-c3ccccc3O)n[nH]2)cc1` gave MrgX1 agonist inactive, MrgX1 PAM inactive, MrgX1 antagonist inactive, RGS4 act inactive and RGS4 block inactive.
Cc1ccc(OCC(=O)NNC(=S)NC(=O)c2cccs2)c(C)c1 was read as MrgX1 agonist 35*, MrgX1 PAM inactive, MrgX1 antagonist inactive, RGS4 act -9* and RGS4 block inactive.
COc1ccc(CCn2nc(C)c([N+](=O)[O-])c2C)cc1 was read as MrgX1 agonist inactive, MrgX1 PAM inactive, MrgX1 antagonist -6.5*, RGS4 act inactive and RGS4 block inactive.
CCN=C1SC(C(=O)Nc2cccc(C)c2)CC(=O)N1CC (centres undefined) was read as MrgX1 agonist inactive, MrgX1 PAM inactive, MrgX1 antagonist inactive, RGS4 act -7.4* and RGS4 block inactive.
`O=[N+]([O-])c1ccc(/C([O-])=C(/C(=S)NCc2ccco2)[n+]2ccccc2)cc1` gave MrgX1 agonist inactive, MrgX1 PAM inactive, MrgX1 antagonist inactive, RGS4 act inactive and RGS4 block inactive.
`COc1ccc2oc(C(=O)OCC(=O)Nc3ccccc3)c(C)c2c1` gave MrgX1 agonist inactive, MrgX1 PAM inactive, MrgX1 antagonist inactive, RGS4 act inactive and RGS4 block inactive.
`OC(COc1ccc2cc(Br)ccc2c1)CN1CCCC1` (centres undefined) gave MrgX1 agonist inactive, MrgX1 PAM inactive, MrgX1 antagonist inactive, RGS4 act inactive and RGS4 block inactive.
Screening Cc1cc(OC(=O)c2cc(Br)ccc2Cl)c([N+](=O)[O-])c(=O)[nH]1 returned MrgX1 agonist inactive, MrgX1 PAM inactive, MrgX1 antagonist inactive, RGS4 act inactive and RGS4 block inactive.
CCOC(=O)COn1c2c(c3c4no[n+]([O-])c4ccc31)CCCC2 was read as MrgX1 agonist inactive, MrgX1 PAM inactive, MrgX1 antagonist inactive, RGS4 act inactive and RGS4 block inactive.
For O=C(Cn1ncc2c3ccccc3n(Cc3ccccc3)c2c1=O)NCCCN1CCCC1=O the results were MrgX1 agonist inactive, MrgX1 PAM inactive, MrgX1 antagonist -8.1*, RGS4 act inactive and RGS4 block inactive.
Cc1onc(-c2c(Cl)cccc2Cl)c1C(=O)N1CCc2ccccc21 was read as MrgX1 agonist inactive, MrgX1 PAM inactive, MrgX1 antagonist inactive, RGS4 act -7.6* and RGS4 block inactive.
